ChEMBL document CHEMBL4431354, “Piperazic acid derivatives inhibit Gli1 in Hedgehog signaling pathway” (Bioorg Med Chem Lett, 2016)
Activity calls are given as the source filed them. The calls are words filed in the database; no cut-off is given here.

Legend:
[1] = target: T1, Zinc finger protein GLI1 (Homo sapiens) (UniProt P08151); assay: Inhibition of Shh-N-induced Gli1 (unknown origin) expressed in mouse Shh Light2 cells assessed as Gli1-mediated mediated transcription at 50 uM incubated for 30 hrs by firefly luciferase assay; format: cell-based
T1 sequence (whole entry): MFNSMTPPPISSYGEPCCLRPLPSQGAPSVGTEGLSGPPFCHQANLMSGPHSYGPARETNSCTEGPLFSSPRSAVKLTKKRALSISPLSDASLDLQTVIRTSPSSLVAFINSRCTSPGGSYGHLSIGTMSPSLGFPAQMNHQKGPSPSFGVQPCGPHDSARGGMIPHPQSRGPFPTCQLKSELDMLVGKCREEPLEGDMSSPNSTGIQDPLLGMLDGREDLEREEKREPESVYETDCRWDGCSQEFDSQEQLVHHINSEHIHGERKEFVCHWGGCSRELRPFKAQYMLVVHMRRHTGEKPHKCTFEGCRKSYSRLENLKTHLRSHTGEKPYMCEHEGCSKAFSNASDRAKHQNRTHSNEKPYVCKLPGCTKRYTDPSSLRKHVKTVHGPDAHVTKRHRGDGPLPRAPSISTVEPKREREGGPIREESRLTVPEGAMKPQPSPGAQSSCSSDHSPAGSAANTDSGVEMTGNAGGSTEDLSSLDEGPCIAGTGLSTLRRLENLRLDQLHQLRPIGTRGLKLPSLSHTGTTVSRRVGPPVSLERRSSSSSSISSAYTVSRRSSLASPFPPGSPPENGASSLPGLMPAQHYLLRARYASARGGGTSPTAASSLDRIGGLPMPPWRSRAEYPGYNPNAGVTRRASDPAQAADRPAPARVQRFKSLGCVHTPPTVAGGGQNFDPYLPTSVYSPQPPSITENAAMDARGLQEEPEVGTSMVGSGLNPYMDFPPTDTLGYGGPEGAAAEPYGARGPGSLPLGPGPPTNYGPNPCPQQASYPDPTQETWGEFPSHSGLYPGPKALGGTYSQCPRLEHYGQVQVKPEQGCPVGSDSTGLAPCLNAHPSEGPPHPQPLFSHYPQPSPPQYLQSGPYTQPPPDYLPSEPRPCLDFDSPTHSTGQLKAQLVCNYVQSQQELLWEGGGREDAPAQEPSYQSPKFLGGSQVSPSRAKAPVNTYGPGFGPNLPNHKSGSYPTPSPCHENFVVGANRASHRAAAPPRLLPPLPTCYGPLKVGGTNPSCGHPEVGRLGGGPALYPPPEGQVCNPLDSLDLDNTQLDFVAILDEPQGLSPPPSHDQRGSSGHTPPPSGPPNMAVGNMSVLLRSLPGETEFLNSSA
Method in brief: (§1)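 Shh-LIGHT2 cells (NIH-3T3 clone stably carrying Gli-dependent firefly and constitutive Renilla luciferase) treated 30 h with graded compound concentrations in Shh-N conditioned medium; firefly luminescence read as percent inhibition versus Shh-N-stimulated DMSO control. Cyclopamine 10 µM positive control. Three independent experiments in triplicate, mean ± SD.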

[2] = target: T1, Zinc finger protein GLI1 (Homo sapiens); assay: Inhibition of Gli1 (unknown origin) expression in mouse Shh Light2 cells at 100 uM by Western blot analysis; format: cell-based
Method in brief: (§2)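 Gli1 protein immunoblotted in Shh-N-stimulated Shh-LIGHT2 cells after treatment with varying doses or 100 µM compound; GAPDH loading control; Shh-N-stimulated DMSO-treated cells as control; cyclopamine 10 µM positive control.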

[3] = target: T1, Zinc finger protein GLI1 (Homo sapiens); assay: Inhibition of Shh-N-induced Gli1 (unknown origin) expressed in mouse Shh Light2 cells assessed as Gli1-mediated mediated transcription up to 50 uM incubated for 30 hrs by firefly luciferase assay; format: cell-based; method in brief: as §1
[4] = target: T1, Zinc finger protein GLI1 (Homo sapiens); assay: Inhibition of Gli1 (unknown origin) expression in mouse Shh Light2 cells at 1 to 100 uM by Western blot analysis; format: cell-based; method in brief: as §2
Mus musculus = organism: Mus musculus; conditions: 0.5 to 50 uM
Shh Light II [5] = assay: Cytotoxicity against mouse Shh Light2 cells up to 150 uM after 40 hrs by MTT assay; format: cell-based
Method in brief: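 MTT viability in Shh-LIGHT2 cells (NIH-3T3 clone with Gli-dependent firefly and constitutive Renilla luciferase reporters) after 40 h exposure to doses up to 150 μM, under the same conditions as the Hh reporter assay.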

Shh Light II [6] = assay: Effect on Ptch1 expression in mouse Shh Light2 cells at 25 to 50 uM after 24 hrs by Western blot analysis; format: functional, cell-based
Shh Light II [7] = assay: Effect on SHH expression in mouse Shh Light2 cells at 25 to 50 uM after 24 hrs by Western blot analysis; format: functional, cell-based
Method in brief: (§3)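 Shh-LIGHT2 cells treated 24 h, then SHH and SuFu protein levels assessed by western blotting.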

Shh Light II [8] = assay: Effect on SuFu expression in mouse Shh Light2 cells at 25 to 50 uM after 24 hrs by Western blot analysis; format: functional, cell-based; method in brief: as §3
Shh Light II [9] = assay: Cell cycle arrest in mouse Shh Light2 cells assessed as accumulation at subG0 phase at 100 uM after 30 to 48 hrs by propidium iodide staining-based flow cytometry (reference value: 3.4%); format: functional
Shh Light II [10] = assay: Effect on Smo expression in mouse Shh Light2 cells at 75 to 100 uM after 24 hrs by Western blot analysis; format: functional, cell-based
Shh Light II [11] = assay: Cell cycle arrest in mouse Shh Light2 cells assessed as accumulation at G2/M phase at 30 uM after 30 to 48 hrs by propidium iodide staining-based flow cytometry (reference value: 6.7%); format: functional
Shh Light II [12] = assay: Cell cycle arrest in mouse Shh Light2 cells assessed as accumulation at S phase at 100 uM after 30 to 48 hrs by propidium iodide staining-based flow cytometry (reference value: 3.6%); format: functional
Shh Light II [13] = assay: Cell cycle arrest in mouse Shh Light2 cells assessed as accumulation at G0/G1 phase at 30 uM after 30 to 48 hrs by propidium iodide staining-based flow cytometry (reference value: 86.2%); format: functional
Shh Light II [14] = assay: Cell cycle arrest in mouse Shh Light2 cells assessed as accumulation at S phase at 30 uM after 30 to 48 hrs by propidium iodide staining-based flow cytometry (reference value: 3.6%); format: functional
Shh Light II [15] = assay: Effect on SuFu expression in mouse Shh Light2 cells at 75 to 100 uM after 24 hrs by Western blot analysis; format: functional, cell-based
Shh Light II [16] = assay: Cell cycle arrest in mouse Shh Light2 cells assessed as accumulation at G0/G1 phase at 100 uM after 30 to 48 hrs by propidium iodide staining-based flow cytometry (reference value: 86.2%); format: functional
Shh Light II [17] = assay: Cell cycle arrest in mouse Shh Light2 cells assessed as accumulation at subG0 phase at 30 uM after 30 to 48 hrs by propidium iodide staining-based flow cytometry (reference value: 3.4%); format: functional
Shh Light II [18] = assay: Effect on SHH expression in mouse Shh Light2 cells at 75 to 100 uM after 24 hrs by Western blot analysis; format: functional, cell-based
Shh Light II [19] = assay: Cell cycle arrest in mouse Shh Light2 cells assessed as accumulation at G2/M phase at 100 uM after 30 to 48 hrs by propidium iodide staining-based flow cytometry (reference value: 6.7%); format: functional
Shh Light II [20] = assay: Effect on Ptch1 expression in mouse Shh Light2 cells at 75 to 100 uM after 24 hrs by Western blot analysis; format: functional, cell-based
Shh Light II [21] = assay: Cell cycle arrest in mouse Shh Light2 cells assessed as accumulation at G0/G1 phase at 10 uM after 30 to 48 hrs by propidium iodide staining-based flow cytometry (reference value: 86.2%); format: functional
Shh Light II [22] = assay: Cell cycle arrest in mouse Shh Light2 cells assessed as accumulation at S phase at 10 uM after 30 to 48 hrs by propidium iodide staining-based flow cytometry (reference value: 3.6%); format: functional
Shh Light II [23] = assay: Cell cycle arrest in mouse Shh Light2 cells assessed as accumulation at G2/M phase at 10 uM after 30 to 48 hrs by propidium iodide staining-based flow cytometry (reference value: 6.7%); format: functional
Shh Light II [24] = assay: Cell cycle arrest in mouse Shh Light2 cells assessed as accumulation at subG0 phase at 10 uM after 30 to 48 hrs by propidium iodide staining-based flow cytometry (reference value: 3.4%); format: functional

What does the source list for `COC(=O)C1CCCNN1` (configuration not stated)?
inhibition [1]: inactive; inhibition [2]: inactive

What does the source list for `COC(=O)C1CCCCNN1` (configuration not stated)?
inhibition [1]: inactive; inhibition [2]: inactive

With `O=C(O)C1CCCCN1` (configuration not stated) as the molecule, how does the inhibition [3] read?
Its inhibition is “inactive”.

What about the inhibition [4] of the same molecule?
Its inhibition is “inactive”.

For `NC(=O)C1CCCNN1` (configuration not stated), which inhibition (Mus musculus) is on record?
The inhibition was “inactive”.

And the Activity (Shh Light II [5])?
The Activity was “Non-Toxic”.

What about the Activity (Shh Light II [6]) of the same molecule?
The Activity was “inactive”.

And the Activity (Shh Light II [7])?
The Activity was “inactive”.

And the Activity (Shh Light II [8])?
Its Activity is “inactive”.

Which inhibition [1] does the source give for `O=C(O)C1CCCCNN1` (configuration not stated) here?
Its inhibition is “inactive”.

And the inhibition [2]?
Its inhibition is “inactive”.

Which inhibition (Mus musculus) does the source give for `CN(C)C(=O)C1CCCNN1` (configuration not stated) here?
The inhibition was “inactive”.

And the Activity (Shh Light II [5])?
Its Activity is “Non-Toxic”.

And the Activity (Shh Light II [6])?
The Activity was “inactive”.

And the Activity (Shh Light II [7])?
The Activity was “inactive”.

What about the Activity (Shh Light II [8]) of the same molecule?
The Activity was “inactive”.

What does the source list for `O=C(O)C1CCCNN1` (configuration not stated)?
Activity (Shh Light II [9]): 5.2%; Activity (Shh Light II [10]): inactive; Activity (Shh Light II [11]): 7.8%; Activity (Shh Light II [12]): 4.9%; Activity (Shh Light II [13]): 82.9%; Activity (Shh Light II [5]): Non-Toxic; Activity (Shh Light II [14]): 4.4%; Activity (Shh Light II [15]): inactive; Activity (Shh Light II [16]): 81.3%; Activity (Shh Light II [17]): 4.7%; inhibition [1]: < 50%; Activity (Shh Light II [18]): inactive; inhibition [4]: Dose-dependent effect; Activity (Shh Light II [19]): 8.3%; Activity (Shh Light II [20]): inactive

How did the Activity (Shh Light II [21]) turn out when `CC1=C2C[C@H]3[C@@H](CC=C4C[C@@H](O)CC[C@@]43C)[C@@H]2CC[C@]12O[C@@H]1C[C@H](C)CN[C@H]1[C@H]2C` [CYCLOPAMINE] was run?
Its Activity is 84.1%.

And the Activity (Shh Light II [22])?
The Activity was 4.7%.

What about the Activity (Shh Light II [23]) of the same molecule?
The Activity was 7.7%.

And the Activity (Shh Light II [24])?
The Activity was 3.2%.
